For assay [1], the target named is T1, Neuromedin-K receptor (Rattus norvegicus) (UniProt P16177).
T1 sequence (whole entry): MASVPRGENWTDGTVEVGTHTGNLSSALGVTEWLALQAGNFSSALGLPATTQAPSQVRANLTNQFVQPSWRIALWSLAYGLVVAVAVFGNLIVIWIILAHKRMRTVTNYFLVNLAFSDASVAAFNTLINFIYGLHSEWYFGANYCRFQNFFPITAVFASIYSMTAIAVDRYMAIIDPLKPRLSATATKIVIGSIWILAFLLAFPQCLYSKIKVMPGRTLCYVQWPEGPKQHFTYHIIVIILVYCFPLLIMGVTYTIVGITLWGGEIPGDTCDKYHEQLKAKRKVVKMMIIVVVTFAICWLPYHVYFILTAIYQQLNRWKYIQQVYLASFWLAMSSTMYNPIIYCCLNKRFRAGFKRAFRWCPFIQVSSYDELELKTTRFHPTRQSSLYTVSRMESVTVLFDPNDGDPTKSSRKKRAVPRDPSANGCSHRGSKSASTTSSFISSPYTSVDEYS
The assay can be described thus: Compound was evaluated for antagonism of contractile response of rat portal vein at Tachykinin receptor 3. It counts as functional. A digest of the protocol:
(§1)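 Everted portal vein from male AHA rats (250–500 g). Contraction to senktide (NK-3). Agonist curves were repeated at least twice before exposure to one antagonist concentration per preparation. Concentration-ratio estimated graphically at the half-maximal level. pK_B = log(CR−1) − log(molar antagonist). Mean ± SE of four to eight tissues.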

For assay [2], the target named is Substance-P receptor (Cavia porcellus) (UniProt P30547). Briefly: Compound was evaluated for antagonism of contractile response of guinea pig ileum longitudinal smooth muscle (GPI) at Tachykinin receptor 1. It counts as functional, tissue-based. The method in brief: (§2)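 Isolated longitudinal smooth muscle of ileum from male Dunkin-Hartley guinea-pigs (300–600 g), killed by concussion and exsanguination. Contraction to SP methyl ester (NK-1 agonist). At least two control agonist curves, then one antagonist concentration per preparation. Concentration-ratio read graphically at half-maximal response. pK_B = log(CR−1) − log[antagonist]. Mean ± SE over four to eight tissues.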
Sequence of Substance-P receptor (Cavia porcellus) (P30547 whole entry): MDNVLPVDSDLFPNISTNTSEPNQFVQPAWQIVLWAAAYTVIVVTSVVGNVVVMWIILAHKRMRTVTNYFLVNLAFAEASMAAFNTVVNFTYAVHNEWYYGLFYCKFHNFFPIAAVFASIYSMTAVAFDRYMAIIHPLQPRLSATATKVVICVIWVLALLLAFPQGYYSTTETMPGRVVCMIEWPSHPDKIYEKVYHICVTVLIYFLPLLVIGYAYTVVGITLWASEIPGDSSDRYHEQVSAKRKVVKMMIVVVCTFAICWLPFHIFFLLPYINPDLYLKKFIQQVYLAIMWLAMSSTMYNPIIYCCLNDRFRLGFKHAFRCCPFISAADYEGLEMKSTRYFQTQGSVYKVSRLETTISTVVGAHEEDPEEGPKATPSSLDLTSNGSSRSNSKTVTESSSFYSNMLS

The target in assay [3] is T2, Substance-K receptor (Rattus norvegicus) (UniProt P16610).
T2 sequence (whole entry): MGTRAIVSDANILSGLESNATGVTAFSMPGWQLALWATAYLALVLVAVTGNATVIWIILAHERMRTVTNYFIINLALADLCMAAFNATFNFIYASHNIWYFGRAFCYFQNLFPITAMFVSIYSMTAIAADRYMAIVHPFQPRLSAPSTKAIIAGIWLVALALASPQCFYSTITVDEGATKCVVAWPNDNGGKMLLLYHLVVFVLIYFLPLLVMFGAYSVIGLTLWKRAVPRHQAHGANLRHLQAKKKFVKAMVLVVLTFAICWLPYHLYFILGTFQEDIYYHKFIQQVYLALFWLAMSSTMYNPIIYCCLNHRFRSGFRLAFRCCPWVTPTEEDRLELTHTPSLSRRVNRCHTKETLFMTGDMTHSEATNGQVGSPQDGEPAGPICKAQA
Briefly: Compound was evaluated for antagonism of contractile response of rat colon muscularis mucosae (RC) at Tachykinin receptor 2. It counts as functional, tissue-based. The following applies: Muscularis mucosa. A digest of the protocol:
(§3)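 Colon muscularis mucosae from male AHA rats (250–500 g), killed by concussion and exsanguination. Contraction to neurokinin A (NK-2). At least two control agonist curves, then a single antagonist concentration per tissue. Equiactive agonist concentration-ratio taken at half-maximal response. pK_B = log(CR−1) − log[antagonist]. Mean ± SE over four to eight preparations.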

For assay [4], the target named is T1, Neuromedin-K receptor (Rattus norvegicus). The assay can be described thus: Compound was evaluated for antagonism of contractile response of rat portal vein at tachykinin receptor 3. It counts as functional. The method in brief:
as §1

For assay [5], the target named is Substance-P receptor (Cavia porcellus) (UniProt P30547). Briefly: Compound was evaluated for antagonism of contractile response of guinea pig ileum longitudinal smooth muscle (GPI) at tachykinin receptor 1. It counts as functional, tissue-based. The method in brief: as §2
Assay [6] has as its target T2, Substance-K receptor (Rattus norvegicus). The assay can be described thus: Compound was evaluated for antagonism of contractile response of rat colon muscularis mucosae (RC) at tachykinin receptor 2. The assay is classed as functional, tissue-based. The following applies: Muscularis mucosa. A digest of the protocol: as §3

These results are taken from ChEMBL document CHEMBL1125477, “Highly potent and selective heptapeptide antagonists of the neurokinin NK-2 receptor” (J Med Chem, 1992).

Structures are written as SMILES. Square brackets hold non-standard residues; d marks the D form. Peptide text beside a SMILES is read from it. * marks the point of attachment. Nle = CCCC[C@H](N)C(=O)O; Bz = O=C(c1ccccc1)*

In the case of `CCCC[C@H](NC(=O)[C@@H]1CCCN1C(=O)[C@H]1CCCN1C(=O)[C@H](Cc1ccccc1)NC(=O)[C@@H](Cc1c[nH]c2ccccc12)NC(=O)[C@H](C)NC(=O)[C@H](CCC(N)=O)NC(=O)OC(C)(C)C)C(N)=O`, the negative logarithm of the KB (pKB) stood at 5.1 in assay [1], 5.6 in assay [2] and 7.9 in assay [3].
As to `CCCC[C@H](NC(=O)[C@@H]1CCCN1C(=O)[C@H]1CCCN1C(=O)[C@H](Cc1ccccc1)NC(=O)[C@@H](Cc1c[nH]c2ccccc12)NC(=O)[C@H](C)NC(=O)[C@H](C)NC(=O)c1ccccc1)C(N)=O` (Bz-AA[dW]F[dP]P[Nle]-NH2), the negative-log KB (pKB) in assay [1] amounted to 6; in assay [2] it was 6.4; in assay [3] it was 9.6.
For `CCCC[C@H](NC(=O)[C@@H]1CCCN1C(=O)[C@H]1CCCN1C(=O)[C@H](Cc1ccccc1)NC(=O)[C@@H](Cc1c[nH]c2ccccc12)NC(=O)[C@H](C)NC(=O)[C@H](CCC(N)=O)NC(=O)c1ccccc1)C(N)=O`, the figures for the negative-log KB (pKB) in assay [1], in assay [2] and in assay [3] were 5.6, 6.6 and 8.8, respectively.
On to `CCCC[C@H](NC(=O)[C@@H]1CCCN1C(=O)[C@H]1CCCN1C(=O)[C@H](Cc1ccccc1)NC(=O)[C@@H](Cc1c[nH]c2ccccc12)NC(=O)[C@H](C)NC(=O)[C@H](CCC/N=C(\N)N[N+](=O)[O-])NC(=O)OC(C)(C)C)C(N)=O`, for which the pKB in assay [4] amounted to 5.2; in assay [5], 5.5; in assay [6] it was 8.2.
With `CCCC[C@H](NC(=O)[C@@H]1CCCN1C(=O)[C@H]1CCCN1C(=O)[C@H](Cc1ccccc1)NC(=O)[C@H](Cc1ccccc1)NC(=O)[C@H](C)NC(=O)[C@@H](N)CCCN=C(N)N)C(N)=O`, the pKB in assay [4], in assay [5] and in assay [6] was under 4.6 each time.
In the case of `CCCC[C@H](NC(=O)[C@@H]1CCCN1C(=O)CNC(=O)[C@H](Cc1ccccc1)NC(=O)[C@@H](Cc1c[nH]c2ccccc12)NC(=O)[C@H](C)NC(=O)[C@@H](N)CCCN=C(N)N)C(N)=O`, the negative logarithm of the KB (pKB) in assay [4] is under 4.6; in assay [5], 4.8; in assay [6], under 4.6.
In the case of `CCCC[C@H](NC(=O)[C@@H]1CCCN1C(=O)[C@H]1CCCN1C(=O)[C@H](Cc1ccccc1)NC(=O)[C@@H](Cc1c[nH]c2ccccc12)NC(=O)[C@H](C)NC(=O)[C@H](C)NC(=O)OC(C)(C)C)C(N)=O`, the negative-log KB (pKB) in assay [1] stood at 4.7; in assay [2] it was 5.5; in assay [3], 9.3.
